Results from ChEMBL document CHEMBL1121786, “Studies on position 1 of angiotensin II: effects on affinity and duration of action from alkyl amide substitution” (J Med Chem, 1981).

Tests used:
Oryctolagus cuniculus [1] = organism: Oryctolagus cuniculus; assay: In vitro intrinsic activity was determined against rabbit aorta and expressed as factor F at t3/4; type: functional
Oryctolagus cuniculus [2] = organism: Oryctolagus cuniculus; assay: In vitro intrinsic activity was determined against rabbit aorta and expressed as alpha E; type: functional
Summary of the method: (§1)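 Isolated aortic tissue in a bath aerated with 95% O2/5% CO2 under 2.0 g initial tension, readjusted during a 60–90 min equilibration with bath fluid changed every 10–15 min. Concentrations are final bath concentrations. Peptides are kept as 1 mg/mL stocks in distilled water at -20 °C for up to 14 days and diluted in 0.9% saline just before use.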

Oryctolagus cuniculus [3] = organism: Oryctolagus cuniculus; assay: In vitro intrinsic activity against rabbit aorta and value was reported as factor between the hypertensin and the compound; type: functional; summary of the method: as §1
Oryctolagus cuniculus [4] = organism: Oryctolagus cuniculus; assay: In vitro intrinsic activity was determined against rabbit aorta and expressed as factor F at t1/2; type: functional
Oryctolagus cuniculus [5] = organism: Oryctolagus cuniculus; assay: In vitro intrinsic activity was determined against rabbit aorta and time taken to ralax maximally contracted tissue to 25% was reported; type: functional; design: unit not given beside the values
Summary of the method: (§2)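 Aortic strips are held in an aerated (95% O2/5% CO2) bath under 2.0 g tension after a 60–90 min equilibration. At maximal agonist contraction, unbound peptide is removed by several washes and the time for tension to fall back toward the pre-contraction level is recorded. Peptides are diluted in 0.9% saline from 1 mg/mL aqueous stocks immediately before use.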

Rattus norvegicus [6] = assay: In vivo intrinsic activity against rat aorta and value was reported as factor between the hypertensin and the compound; type: functional
Summary of the method: (§3)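 Male Wistar rats (~250 g) are anesthetized with urethane 1.4 g/kg sc, with jugular vein and carotid artery cannulated. Peptides are diluted in 0.9% saline from 1 mg/mL aqueous stocks and injected intravenously. Arterial blood pressure is recorded through the carotid cannula with a pressure transducer.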

Rattus norvegicus [7] = assay: In vivo intrinsic activity was determined against rat aorta and percent increase in blood pressure was reported; type: functional; summary of the method: as §3
Oryctolagus cuniculus [8] = organism: Oryctolagus cuniculus; assay: In vitro intrinsic activity was determined against rabbit aorta and percent increase in blood pressure was reported; type: functional
Oryctolagus cuniculus [9] = organism: Oryctolagus cuniculus; assay: In vitro intrinsic activity was determined against rabbit aorta and expressed as negative logarithm of half maximal dose; summary of the method: as §1
Oryctolagus cuniculus [10] = organism: Oryctolagus cuniculus; assay: In vitro intrinsic activity was determined against rabbit aorta and time taken to ralax maximally contracted tissue to 50% was reported; type: functional; summary of the method: as §2

pD2 (Oryctolagus cuniculus [9]) | Molecule | F3/4 (Oryctolagus cuniculus [1]) | Alpha E (Oryctolagus cuniculus [2]) | Activity (Oryctolagus cuniculus [3]) | F1/2 (Oryctolagus cuniculus [4]) | T3/4 (Oryctolagus cuniculus [5]) | Activity Factor (Rattus norvegicus [6]) | Increase in blood pressure (Rattus norvegicus [7]) | Increase in blood pressure (Oryctolagus cuniculus [8]) | T1/2 (Oryctolagus cuniculus [10])
 | CC[C@H](C)[C@H](NC(=O)[C@H](Cc1ccc(O)cc1)NC(=O)[C@@H](NC(=O)[C@H](CCCN=C(N)N)NC(=O)[C@@H](N)CC(=O)N(C)C)C(C)C)C(=O)N[C@@H](Cc1c[nH]cn1)C(=O)N1CCC[C@H]1C(=O)N[C@@H](Cc1ccccc1)C(=O)O [listing 1 of 2 here] | 2.3 | 1 | 2.2 | 1.3 | 20 | 3.3 | 30% | 46% | 
6.69 | CC[C@H](C)[C@H](NC(=O)[C@H](Cc1ccc(O)cc1)NC(=O)[C@@H](NC(=O)[C@H](CCCN=C(N)N)NC(=O)[C@@H](N)CC(=O)N(C(C)C)C(C)C)C(C)C)C(=O)N[C@@H](Cc1c[nH]cn1)C(=O)N1CCC[C@H]1C(=O)N[C@@H](Cc1ccccc1)C(=O)O [listing 1 of 2 here] |  |  |  |  |  |  |  |  | 
 | CC[C@H](C)[C@H](NC(=O)[C@H](Cc1ccc(O)cc1)NC(=O)[C@@H](NC(=O)[C@H](CCCN=C(N)N)NC(=O)[C@@H](N)CC(=O)N(C(C)C)C(C)C)C(C)C)C(=O)N[C@@H](Cc1c[nH]cn1)C(=O)N1CCC[C@@H]1C(=O)N[C@@H](Cc1ccccc1)C(=O)O |  |  |  |  |  |  |  |  | 14.3
6.93 | CCCN(CCC)C(=O)C[C@H](N)C(=O)N[C@@H](CCCN=C(N)N)C(=O)N[C@H](C(=O)N[C@@H](Cc1ccc(O)cc1)C(=O)N[C@H](C(=O)N[C@@H](Cc1c[nH]cn1)C(=O)N1CCC[C@H]1C(=O)N[C@@H](Cc1ccccc1)C(=O)O)[C@@H](C)CC)C(C)C [listing 1 of 2 here] |  |  |  |  |  |  |  |  | 
7.73 | H-NRVYIHPF-OH | 1 | 1 | 1 | 1 | 8.7 | 1 | 100% | 100% | 5
 | CC[C@H](C)[C@H](NC(=O)[C@H](Cc1ccc(O)cc1)NC(=O)[C@@H](NC(=O)[C@H](CCCN=C(N)N)NC(=O)[C@@H](N)CC(=O)N(C(C)C)C(C)C)C(C)C)C(=O)N[C@@H](Cc1c[nH]cn1)C(=O)N1CCC[C@H]1C(=O)N[C@@H](Cc1ccccc1)C(=O)O [listing 2 of 2 here] | 4.2 | 1 | 11 | 2.9 | 36.7 | 14.3 | 7% | 9% | 
 | CC[C@H](C)[C@H](NC(=O)[C@H](Cc1ccc(O)cc1)NC(=O)[C@@H](NC(=O)[C@H](CCCN=C(N)N)NC(=O)[C@@H](N)CC(=O)N(C)C)C(C)C)C(=O)N[C@@H](Cc1c[nH]cn1)C(=O)N1CCC[C@@H]1C(=O)N[C@@H](Cc1ccccc1)C(=O)O |  |  |  |  |  |  |  |  | 6.7
7.39 | CC[C@H](C)[C@H](NC(=O)[C@H](Cc1ccc(O)cc1)NC(=O)[C@@H](NC(=O)[C@H](CCCN=C(N)N)NC(=O)[C@@H](N)CC(=O)N(C)C)C(C)C)C(=O)N[C@@H](Cc1c[nH]cn1)C(=O)N1CCC[C@H]1C(=O)N[C@@H](Cc1ccccc1)C(=O)O [listing 2 of 2 here] |  |  |  |  |  |  |  |  | 
 | CCCN(CCC)C(=O)C[C@H](N)C(=O)N[C@@H](CCCN=C(N)N)C(=O)N[C@H](C(=O)N[C@@H](Cc1ccc(O)cc1)C(=O)N[C@H](C(=O)N[C@@H](Cc1c[nH]cn1)C(=O)N1CCC[C@@H]1C(=O)N[C@@H](Cc1ccccc1)C(=O)O)[C@@H](C)CC)C(C)C |  |  |  |  |  |  |  |  | 18.7
 | CCCN(CCC)C(=O)C[C@H](N)C(=O)N[C@@H](CCCN=C(N)N)C(=O)N[C@H](C(=O)N[C@@H](Cc1ccc(O)cc1)C(=O)N[C@H](C(=O)N[C@@H](Cc1c[nH]cn1)C(=O)N1CCC[C@H]1C(=O)N[C@@H](Cc1ccccc1)C(=O)O)[C@@H](C)CC)C(C)C [listing 2 of 2 here] | 5.1 | 1 | 6.3 | 3.7 | 44 | 11.1 | 9% | 16% | 
